Measurements published in ChEMBL document CHEMBL5303300, “EUbOPEN Chemogenomics Library - Multiplex” (2023).
Where “and” joins values, the source holds several entries; their conditions need not be identical. Identical values can stand only once.

Assays:
[1] = test system: Fibroblast; test: Multiplex assay against human fibroblast; format: toxicity, cell-based; settings: number of replicates 2
Summary of the method: (§1)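 Live cells carried four stains from seeding: Hoechst33342, BioTracker Green Microtubule Cytoskeleton Dye, MitoTracker Red and Annexin V Alexa Fluor 680. They were imaged on a CQ1 microscope at 37°C and 5% CO2 after compound addition. Using CellPathfinder machine-learning gating, cells were split into Hoechst high-intensity objects or normal cells, normal cells into healthy, pyknosed or fragmented nuclei, and pyknosed cells into mitotic or apoptotic; tubulin, mitochondrial-mass and membrane-permeability phenotypes are per cents of healthy-nucleus cells.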

[2] = test system: U2OS; test: Multiplex assay against U2OS; format: toxicity, cell-based; settings: human, number of replicates 2; summary of the method: as §1
[3] = 12 h, 1 µM, compound concentration 1 uM
[4] = 12 h, 10 µM, compound concentration 10 uM
[5] = 24 h, 1 µM, compound concentration 1 uM
[6] = 24 h, 10 µM, compound concentration 10 uM
[7] = 48 h, 1 µM, compound concentration 1 uM
[8] = 48 h, 10 µM, compound concentration 10 uM

Question: What does the source list for `COCCNC1CCC(Nc2cc(-c3csc(NCC4(C#N)CCOCC4)n3)c(Cl)cn2)CC1` (configuration not stated)?
Answer: Population Apoptotic (%) [1, 3]: 50% and 31%; Population Fragmented Nuclei (%) [1, 3]: 7% and 12%; Population Healthy Nuclei (%) [1, 3]: 73% and 67%; Population Hoechst High Intensity Objects (%) [1, 3]: 0%; Population Membrane Permeable-Phenotype (%) [1, 3]: 2% and 7%; Population Mitochondria Different-Phenotype (%) [1, 3]: 1% and 2%; Population Mitotic Cells (%) [1, 3]: 50% and 68%; Population Normal (%) [1, 3]: 99%; Population Pyknosed Nuclei (%) [1, 3]: 19% and 20%; Population Tubulin-Different-Phenotype (%) [1, 3]: 13% and 12%; Total Cell Count [1, 3]: 154 and 189; Population Apoptotic (%) [1, 4]: 48% and 47%; Population Fragmented Nuclei (%) [1, 4]: 10% and 15%; Population Healthy Nuclei (%) [1, 4]: 70% and 68%; Population Hoechst High Intensity Objects (%) [1, 4]: 0%; Population Membrane Permeable-Phenotype (%) [1, 4]: 12% and 13%; Population Mitochondria Different-Phenotype (%) [1, 4]: 5% and 10%; Population Mitotic Cells (%) [1, 4]: 51% and 52%; Population Normal (%) [1, 4]: 99% and 100%; Population Pyknosed Nuclei (%) [1, 4]: 18% and 16%; Population Tubulin-Different-Phenotype (%) [1, 4]: 79% and 67%; Total Cell Count [1, 4]: 219 and 209; Population Apoptotic (%) [1, 5]: 55% and 74%; Population Fragmented Nuclei (%) [1, 5]: 10% and 4%; Population Healthy Nuclei (%) [1, 5]: 71% and 80%; Population Hoechst High Intensity Objects (%) [1, 5]: 0%; Population Membrane Permeable-Phenotype (%) [1, 5]: 4% and 6%; Population Mitochondria Different-Phenotype (%) [1, 5]: 3% and 0%; Population Mitotic Cells (%) [1, 5]: 44% and 25%; Population Normal (%) [1, 5]: 99% and 100%; Population Pyknosed Nuclei (%) [1, 5]: 17% and 15%; Population Tubulin-Different-Phenotype (%) [1, 5]: 20% and 19%; Total Cell Count [1, 5]: 163 and 170; Population Apoptotic (%) [1, 6]: 53% and 65%; Population Fragmented Nuclei (%) [1, 6]: 14% and 13%; Population Healthy Nuclei (%) [1, 6]: 72% and 73%; Population Hoechst High Intensity Objects (%) [1, 6]: 1% and 0%; Population Membrane Permeable-Phenotype (%) [1, 6]: 11%; Population Mitochondria Different-Phenotype (%) [1, 6]: 18%; Population Mitotic Cells (%) [1, 6]: 46% and 34%; Population Normal (%) [1, 6]: 98% and 100%; Population Pyknosed Nuclei (%) [1, 6]: 12%; Population Tubulin-Different-Phenotype (%) [1, 6]: 87% and 70%; Total Cell Count [1, 6]: 206 and 210; Population Apoptotic (%) [1, 7]: 59% and 68%; Population Fragmented Nuclei (%) [1, 7]: 9% and 11%; Population Healthy Nuclei (%) [1, 7]: 57% and 55%; Population Hoechst High Intensity Objects (%) [1, 7]: 0%; Population Membrane Permeable-Phenotype (%) [1, 7]: 14%; Population Mitochondria Different-Phenotype (%) [1, 7]: 3% and 1%; Population Mitotic Cells (%) [1, 7]: 40% and 31%; Population Normal (%) [1, 7]: 100%; Population Pyknosed Nuclei (%) [1, 7]: 33% and 32%; Population Tubulin-Different-Phenotype (%) [1, 7]: 30% and 22%; Total Cell Count [1, 7]: 154 and 174; Population Apoptotic (%) [1, 8]: 54% and 76%; Population Fragmented Nuclei (%) [1, 8]: 15% and 13%; Population Healthy Nuclei (%) [1, 8]: 64% and 67%; Population Hoechst High Intensity Objects (%) [1, 8]: 0% and 1%; Population Membrane Permeable-Phenotype (%) [1, 8]: 12% and 10%; Population Mitochondria Different-Phenotype (%) [1, 8]: 18% and 16%; Population Mitotic Cells (%) [1, 8]: 45% and 23%; Population Normal (%) [1, 8]: 99%; Population Pyknosed Nuclei (%) [1, 8]: 20% and 19%; Population Tubulin-Different-Phenotype (%) [1, 8]: 81% and 71%; Total Cell Count [1, 8]: 207 and 200; Population Apoptotic (%) [2, 3]: 45% and 87%; Population Fragmented Nuclei (%) [2, 3]: 17% and 9%; Population Healthy Nuclei (%) [2, 3]: 34% and 40%; Population Hoechst High Intensity Objects (%) [2, 3]: 0%; Population Mitochondria Different-Phenotype (%) [2, 3]: 7%; Population Normal (%) [2, 3]: 100% and 99%; Population Pyknosed Nuclei (%) [2, 3]: 48% and 49%; Population Tubulin-Different-Phenotype (%) [2, 3]: 57% and 58%; Population Apoptotic (%) [2, 4]: 83% and 89%; Population Fragmented Nuclei (%) [2, 4]: 10%; Population Hoechst High Intensity Objects (%) [2, 4]: 2% and 1%; Population Mitochondria Different-Phenotype (%) [2, 4]: 40% and 66%; Population Mitotic Cells (%) [2, 4]: 16% and 10%; Population Normal (%) [2, 4]: 97% and 98%; Population Pyknosed Nuclei (%) [2, 4]: 40% and 78%; Population Tubulin-Different-Phenotype (%) [2, 4]: 50%; Population Apoptotic (%) [2, 5]: 59% and 94%; Population Fragmented Nuclei (%) [2, 5]: 13% and 9%; Population Healthy Nuclei (%) [2, 5]: 25% and 26%; Population Hoechst High Intensity Objects (%) [2, 5]: 0% and 3%; Population Membrane Permeable-Phenotype (%) [2, 5]: 0% and 14%; Population Mitochondria Different-Phenotype (%) [2, 5]: 0% and 11%; Population Normal (%) [2, 5]: 100% and 96%; Population Pyknosed Nuclei (%) [2, 5]: 61% and 63%; Population Tubulin-Different-Phenotype (%) [2, 5]: 55%; Population Apoptotic (%) [2, 6]: 91%
